MEX-5 binding: MEX-5 zinc finger RNA-binding disruptors – biochemical, C. elegans, fluorescence polarization, MLPCN library, primary screen. Zinc finger protein mex-5 (Caenorhabditis elegans), Q9XUB2. activity score (negative = inhibition of binding), % at 10 µM. AID 1832, 2009. MEX-5/FITC-TCR2 RNA binding; active compounds read low. actives 0.38% (n = 300,000);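 active = inhibition past about -25% in most replicates, and total fluorescence under double the plate's negative control median, limit read from the data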
proKLK7 act: proKLK7 zymogen activators, primary screen, biochemical, fluorescence intensity; Kallikrein-7 (Homo sapiens), P49862; purified proKLK7, EDANS-DABCYL substrate fluorescence; 100% is mature enzyme control, 0% vehicle; activation, % at 7 µM; actives 0.9% (n = 370,000);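 active = activation above the mean of all tested compounds plus 3 SD, computed per campaign excluding outliers beyond control limits, cut at about 13% in these data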
RanGTP-Impb inh: inhibitors of RanGTP-importin-beta interaction, primary screen, biochemical, FRET, CFP-Ran, YFP-importin-beta, homogeneous; Ran GTPase (GTP-bound) - importin-beta complex; cell-free CFP-Ran/YFP-importin-beta FRET ratio; inhibition, % (no concentration beside the values); actives 1.1% (n = 300,000);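 active = more than half of the replicate wells show a fall in the fluorescence ratio signal beyond about 16%, limit read from the data, passing the limit was not always enough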
Runt-CBFb FRET: inhibitors of RUNX1 Runt–CBFb binding, primary screen, biochemical, FRET, Cerulean-Runt, Venus-CBFb, uHTS | Runt-related transcription factor 1 (Homo sapiens) + Core-binding factor subunit beta … | Cerulean-Runt/Venus-CBFb FRET ratio 530/480, 1 h | inhibition, % at 20 µM | actives 0.46% (n = 220,000) | AID 1496, 2009;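 active = inhibition over about 50% at 20 µM in the single-dose screen, limit read from the data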
Target sequence (Q01196 whole entry, looked up): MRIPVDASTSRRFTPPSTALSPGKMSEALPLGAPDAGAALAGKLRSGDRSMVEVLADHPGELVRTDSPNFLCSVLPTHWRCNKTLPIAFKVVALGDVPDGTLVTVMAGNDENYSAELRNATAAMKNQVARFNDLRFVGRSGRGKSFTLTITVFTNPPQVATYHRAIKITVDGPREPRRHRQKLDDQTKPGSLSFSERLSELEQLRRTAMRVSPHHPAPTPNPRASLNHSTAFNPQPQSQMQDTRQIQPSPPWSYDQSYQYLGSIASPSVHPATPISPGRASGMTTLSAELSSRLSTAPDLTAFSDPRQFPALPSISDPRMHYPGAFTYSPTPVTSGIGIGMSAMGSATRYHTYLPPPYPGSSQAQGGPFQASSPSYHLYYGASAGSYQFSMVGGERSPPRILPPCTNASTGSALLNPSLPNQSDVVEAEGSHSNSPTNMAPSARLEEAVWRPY
Target sequence (Q13951 whole entry, looked up): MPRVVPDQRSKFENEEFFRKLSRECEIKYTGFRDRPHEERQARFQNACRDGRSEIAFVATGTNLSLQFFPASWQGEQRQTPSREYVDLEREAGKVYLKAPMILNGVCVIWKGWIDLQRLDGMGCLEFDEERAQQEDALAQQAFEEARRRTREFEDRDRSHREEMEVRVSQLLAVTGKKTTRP
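System: Cerulean-labeled Runt domain protein | Quantity: 100 nM of each labeled protein | Schedule: 1 h compound exposure, room temperature | Detection: Fluorescence energy transfer, 422 nm excitation, 530/480 nm emission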
Runt-SMMHC FRET: inhibitors of RUNX1 Runt–CBFb-SMMHC binding, primary screen, biochemical, FRET, Cerulean-Runt, Venus-CBFb-SMMHC, uHTS. Runt-related transcription factor 1 (Homo sapiens) + Core-binding factor subunit beta …. Cerulean-Runt/Venus-CBFb-SMMHC FRET ratio 530/480, 1 h. inhibition, % at 20 µM. actives 0.74% (n = 220,000). AID 1434, 2008;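 active = mean inhibition across duplicate retests at 20 µM reaching about 50%, limit read from the data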;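 note: inhibitors lower the FRET ratio by blocking Runt binding to CBFb-SMMHC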
Each line names hits and unclear results; the compound was inactive in the other large screens. Shown are actives, neighbours in structure and some others; about 2.1% of the full set was active somewhere.

Cc1ccc(S(=O)(=O)C[C@@H]2OC3CCCCC3N2S(=O)(=O)c2ccc(C)cc2)cc1 (some centres not stated)	none (no result: MEX-5 binding, RanGTP-Impb inh, Runt-CBFb FRET, Runt-SMMHC FRET)
CCCCN(C)C(=O)c1cc2cc3ccc(OC)cc3nc2o1	none (no result: Runt-CBFb FRET, Runt-SMMHC FRET)
CCOC(=O)c1c(SCCN2CCCC2)n(-c2ccccc2)c(=S)n(-c2ccccc2)c1=O	none (no result: MEX-5 binding, RanGTP-Impb inh, Runt-CBFb FRET, Runt-SMMHC FRET)
CCC(C)[C@H](NC(=O)N1CCCC1)C(=O)OC (some centres not stated)	none
O=C(NNc1c2ccccc2nc2ccccc12)c1ccccc1Cl	RanGTP-Impb inh 27 (no result: Runt-CBFb FRET, Runt-SMMHC FRET)
CCCCCCc1cc2cc(-c3nnc(-c4ccccc4O)o3)c(=O)oc2cc1O	RanGTP-Impb inh 159
CC(C)OCC(O)CN1CCN(CCN2C(=O)c3cccc4cccc(c34)C2=O)CC1 (configuration not stated)	MEX-5 binding -59 (no result: Runt-CBFb FRET, Runt-SMMHC FRET)
C=Cc1c(C)c2cc3[nH]c(cc4nc(cc5nc(cc1[nH]2)C(C)=C5CCC(=O)O)C(CCC(=O)O)=C4C)c(C)c3C=C	MEX-5 binding -42 (no result: Runt-CBFb FRET, Runt-SMMHC FRET)
Cc1cc(C)c2c(=O)n(CC(=O)Nc3cccc(F)c3)sc2n1	Runt-SMMHC FRET 65
CCOC(=O)C1=C(C)NC2=C(C(=O)C(C(=O)OCC)C(c3ccco3)C2)C1c1ccccn1 (configuration not stated)	RanGTP-Impb inh 32
COc1ccccc1OCCOc1ccccc1/C=N/n1cnnc1	none
CCCCCCc1cc2cc(S(=O)(=O)c3ccc(F)cc3)c(=O)oc2cc1O	RanGTP-Impb inh 167, Runt-SMMHC FRET 63
Oc1oc(-c2ccccc2)nc1C=Nc1cccc2ccccc12	RanGTP-Impb inh 27
Cc1nc(S/C(=C\c2ccc(-c3ccc(C(=O)O)c(Cl)c3)o2)C(=O)O)n[nH]1	MEX-5 binding -91
COc1ccc(NC(=O)Nc2cc(C)cc(C)c2)cn1	MEX-5 binding -36.4
O=C1OCCN1C(=O)[C@H]1[C@H](c2ccc(Cl)cc2)C(c2cccc(Cl)c2)=NN1c1ccccc1	RanGTP-Impb inh 29.7 (no result: proKLK7 act)
CCNC(=O)C1(C)CCCN(Cc2ccc(Oc3ccccc3)cc2)C1 (configuration not stated)	none (no result: MEX-5 binding, RanGTP-Impb inh, Runt-CBFb FRET, Runt-SMMHC FRET)
COc1cc(OC)c(OC)cc1/C=C/c1cc(C(=O)O)c2ccccc2n1	none
CN1CCN(C(=O)C[C@H]2CC[C@H]3[C@@H](COC[C@@H](O)CN3C(=O)C3CCCC3)O2)CC1	none (no result: MEX-5 binding, RanGTP-Impb inh, Runt-CBFb FRET, Runt-SMMHC FRET)
Cc1nc(S/C(=C\c2ccc(OCc3ccccc3Cl)cc2)C(=O)O)n[nH]1	none (no result: MEX-5 binding, RanGTP-Impb inh)
CCOc1ccc(-c2nn(-c3ccccc3)cc2/C=C2\SC(=S)N(C3CCS(=O)(=O)C3)C2=O)cc1 (configuration not stated)	MEX-5 binding -31
O=c1c2ccccc2[nH]c2ccc(O)cc12	RanGTP-Impb inh 166 (no result: Runt-CBFb FRET, Runt-SMMHC FRET)
CCOc1ccc(S(=O)(=O)N2CCC(C(=O)NCC3CCCO3)CC2)cc1C (configuration not stated)	none (no result: Runt-CBFb FRET, Runt-SMMHC FRET)
CCC(OCC(O)CN1CCN(CCN2C(=O)c3cccc4cccc(c34)C2=O)CC1)c1ccccc1 (configuration not stated)	RanGTP-Impb inh 30
c1ccc2c(-c3cc(NCc4ccncc4)n4nccc4n3)cccc2c1	none (no result: MEX-5 binding, RanGTP-Impb inh, Runt-CBFb FRET, Runt-SMMHC FRET)
N#CC1(C#N)CC(C=O)=C(N)C1(C#N)CC(=O)c1ccc(F)cc1 (configuration not stated)	RanGTP-Impb inh 33, Runt-SMMHC FRET 51
CC1C(=O)c2ccccc2CC1C(=O)O (configuration not stated)	none (no result: MEX-5 binding, RanGTP-Impb inh, Runt-CBFb FRET, Runt-SMMHC FRET)
CCOc1ccc2nc(NCCNC(=S)NCCCN(C)C)c(C#N)cc2c1	RanGTP-Impb inh 93.3, Runt-SMMHC FRET 92.3
Cc1ccc(-n2c(=O)cc(N3CCc4ccccc4C3)[nH]c2=O)cc1	RanGTP-Impb inh 40
COc1ccc(NC(=O)c2cc3ccccc3oc2=O)c(OC)c1	RanGTP-Impb inh inconclusive (no result: Runt-CBFb FRET, Runt-SMMHC FRET)
CCCCCOC(=O)CSc1nnc(-c2cc(OC)c(OC)c(OC)c2)o1	none
Cc1cccc(NC(=O)CN2C(=O)S/C(=C\c3ccc(-c4cccc(C(=O)O)c4C)o3)C2=O)c1	RanGTP-Impb inh 41
O=c1cc2oc3cc(O)c(O)cc3c(-c3ccccc3[N+](=O)[O-])c-2cc1O	RanGTP-Impb inh 17.5 (no result: Runt-CBFb FRET, Runt-SMMHC FRET)
